Measurements as given in ChEMBL document CHEMBL1124478, “Cardiotonic agents. 5. Fragments from the heterocycle-phenyl-imidazole pharmacophore” (J Med Chem, 1989).

Columns and labels:
Mustela putorius furo [1] = species on record: Mustela putorius furo; test: 20% increase in contractile force (CF) of ferret papillary muscle; assay type: functional, Muscle tissue
Summary of the method: (§1)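 Isolated ferret papillary muscle in vitro. Value is the drug concentration (μM) giving a 20% rise in contractile force, the mean of at least two determinations, with ranges within ±10%. NR means that level was not reached at 100 μM. Responses were also tested with 1 μM propranolol and, for some compounds, 10 μM cimetidine.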

[2] = Inhibition of crude canine cardiac c-AMP phosphodiesterase; parameters: species or system Canis lupus familiaris
Summary of the method: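 Crude cAMP phosphodiesterase came from canine cardiac tissue homogenates. IC50 (μM) is the mean of at least three determinations, with ranges within ±10%. Where 50% inhibition was not reached at 100 μM, the percent inhibition at 100 μM drug was recorded instead.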

[3] = system: cAMP phosphodiesterase (Canis familiaris); test: Inhibition of crude canine cardiac c-AMP phosphodiesterase at 100 uM; conditions: Canis lupus familiaris
Mustela putorius furo [4] = species on record: Mustela putorius furo; test: Increase in contractile force (CF) of ferret papillary muscle; NR = not reached at 100 uM; assay type: functional; conditions: Muscle tissue; summary of the method: as §1

SMILES | IC50 [2] [µM] | inhibition [3] [%] | C20 (Mustela putorius furo [1]) [µM] | C20 (Mustela putorius furo [4])
CCc1[nH]c(O)nc1C(=O)c1ccc(-n2ccnc2C)cc1 | – | – | 0.7 | –
CCc1[nH]c(O)nc1C(=O)c1ccccc1 | 54 | – | 2 | –
CCc1[nH]c(O)nc1C(=O)OC | – | 10 | – | Not reached
CCc1[nH]c(O)nc1C(=O)NCCCn1ccnc1 | – | 5 | – | Not reached
Cc1nc(=O)c(C#N)c(NCc2cccnc2)[nH]1 [PELRINONE] | 4 | – | 0.2 | –
COc1ccc(C(=O)N2CCN(c3ccc4c(c3)CCC(=O)N4)CC2)cc1OC [VESNARINONE] | 32 | – | 2.3 | –
CCc1[nH]c(O)nc1C(=O)NCCc1c[nH]cn1 | – | 25 | 10 | –
Cc1nc(O)c(C#N)c(NCCc2c[nH]cn2)n1 | 4 | – | 0.2 | –

Continued, in another order:

IC50 [2] [µM] | inhibition [3] [%] | SMILES | C20 (Mustela putorius furo [1]) [µM] | C20 (Mustela putorius furo [4])
2 | – | CCc1[nH]c(O)nc1C(=O)c1ccc(-n2ccnc2)cc1 | 0.05 | –
71 | – | O=C1CCc2cc(-n3ccnc3)ccc2N1 | 1.6 | –
– | 15 | CC(=O)c1ccc(-n2ccnc2C)cc1 | 25 | –
